# Compounds with a hit are over-represented: about 3.9% of the library has one in this group of screens.
# TAAR1 ag: human TAAR1 agonism; activation, % at 3 µM; 360,000 compounds, 0.99% hits; CHO RD-HGA16 TAAR1, Fluo-8 calcium fluorescence; vehicle wells 0%, saturating PEA agonist 100%; Q96RJ0;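 active means activation above the mean activation of all test compounds in the run plus 3 SD, cut at about 38% in these data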
#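 Repeats: no replicates (n 1) | Material: CHO-derived RD-HGA16 cells with stable Gα16 and human TAAR1 | Technique: Kinetic Fluo-8 calcium fluorescence | Schedule: 17-24 h seeding, 75 min 37 °C dye, 30 min RT | Evaluation: % activation from peak over basal fluorescence ratio, DMSO-to-PEA scaled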
# CHO parental Ca: counter-screen for OX1R antagonists: effect in parental CHO cells; 330,000 compounds, 0.63% hits; inhibition, % at 5.6 µM; AID 463079; parental CHO-K1, ATP-induced calcium, Fluo-8 fluorescence;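 active means inhibition above that plate's mean sample inhibition plus 3 SD, cut at about 26% in these data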;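 further: 0% = ATP-challenged DMSO wells and 100% = DMSO wells without ATP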
#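 Material: Parental CHO cells | Reagent: ATP | Compound dosing: Single nominal dose of 5.6 µM per compound | Detection: Intracellular calcium via Fluo-8 no-wash fluorescent dye | Read-out: % inhibition of ATP-induced calcium mobilization | Benchmarks: Low control ATP plus DMSO, high control DMSO only | Replicates: Singlicate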
# OX1R antag-1: antagonists of human orexin 1 receptor. O43613. CHO/OX1R cells, Fluo-8 calcium fluorescence, orexin A. inhibition, % at 5 µM. 330,000 compounds, 0.43% hits. AID 434989;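 active means inhibition above its plate's threshold, mean inhibition of all tested compounds on the plate plus 3 SD, cut at about 37% in these data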;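 further: 0% = orexin A challenge wells and 100% = SB-334867-A antagonist wells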
# Target sequence (O43613 whole entry, looked up): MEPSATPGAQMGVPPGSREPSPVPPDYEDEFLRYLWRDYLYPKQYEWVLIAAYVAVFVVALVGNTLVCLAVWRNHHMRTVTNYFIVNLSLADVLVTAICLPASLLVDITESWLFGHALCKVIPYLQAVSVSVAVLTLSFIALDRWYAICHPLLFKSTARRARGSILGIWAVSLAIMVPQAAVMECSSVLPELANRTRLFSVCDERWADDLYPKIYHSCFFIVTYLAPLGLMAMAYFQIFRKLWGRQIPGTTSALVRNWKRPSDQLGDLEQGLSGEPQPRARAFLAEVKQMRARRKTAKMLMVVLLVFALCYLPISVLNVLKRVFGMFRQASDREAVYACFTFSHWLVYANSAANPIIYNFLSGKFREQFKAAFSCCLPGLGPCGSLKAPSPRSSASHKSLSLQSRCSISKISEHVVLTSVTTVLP
# TAAR1 antagonist: antagonists of human TAAR1 | CHO RD-HGA16 TAAR1, Fluo-8 calcium fluorescence, antagonist | 360,000 compounds, 1.5% hits | inhibition, % at 3 µM | AID 624466;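 active means inhibition above a per-plate cutoff, the mean inhibition of test compounds on that plate plus 3 SD, cut at about 49% in these data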;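 further: 0% = DMSO plus EC80 beta-PEA response and 100% = DMSO alone without agonist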
#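 Material: RD-HGA16 CHO cells with stable hTAAR1 and Gα16; Dosing: single nominal final test compound concentration of 3 µM; Schedule: seeding 17-24 h prior, 75-min 37 °C, 30-min RT dye loading; Detection: kinetic Fluo-8 calcium fluorescence measurement; Measure: % inhibition from peak post-agonist over basal fluorescence ratio; Benchmarks: vehicle and agonist controls.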
# OX1R antag-2: OX1R (human) antagonism; O43613; OX1R-expressing cells, FRET antagonist read-out; inhibition, % at 6.6 µM; 330,000 compounds, 1.8% hits; in the data active means inhibition mostly above about 38%, no sharp cut-off; inactive means mostly below about 40%;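 further: 0% = agonist challenge alone and 100% = reference antagonist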
# The depositor's hits bear a star; . = no result shown.
SMILES,TAAR1 ag,CHO parental Ca,OX1R antag-1,TAAR1 antagonist,OX1R antag-2
Nc1nc(N)c(Br)c(Nc2ccc(Cl)c(Cl)c2)n1,46*,.,.,-15,.
CCC1CCCCN1C(=O)COC(=O)c1cc(=O)[nH]c2ccccc12 (centres undefined),8,-19,1,0,25*
CC1CCN(C2=C(NS(=O)(=O)c3ccc(Br)cc3)C(=O)c3ccccc3C2=O)CC1,0,-26,-36,15,56*
Cc1ccc(S(=O)(=O)N2[C@H](CC(=O)c3ccc(F)cc3)OC[C@@H]2C)cc1,-2,.,.,-20,.
CCC(Sc1nc2ccsc2c(=O)n1Cc1ccc(C(=O)O)cc1)C(=O)Nc1ccc(C)c(Cl)c1 (centres undefined),12,31,26,58*,6
O=C(Nc1ccc(OCc2ccccc2)cc1)c1cccs1,7,15,-13,25,17
Cc1ccc(S(=O)(=O)N2CCOCC2)c2nsnc12,11,-11,-1,11,41*
CCCNC(=O)c1ccccc1NC(=O)COc1cccc2c1OC(C)(C)C2,8,-31,-18,50*,28
Oc1[nH]c2ccccc2c1N=Nc1ccccc1F,39*,20,19,8,22
COc1cc(CNCCc2ccccc2)cc(Cl)c1OCc1ccccc1,40*,27,-17,39,5
COc1cccc(OCc2cc(C(=O)N(C)Cc3nc4ccccc4[nH]3)no2)c1,3,-17,-13,8,18
C=CCn1nc(C(=O)N2CCOCC2)cc1-c1sc(NC(=O)c2ccccc2)nc1C,6,.,.,-15,.
COc1ccc2[nH]c(=O)c(CNc3cccc(C)c3)cc2c1,1,-17,-14,-5,48*
COC(=O)N(C)C[C@@H]1OCc2cn(nn2)CCCC(=O)N([C@@H](C)CO)C[C@H]1C,-1,.,.,-1,.
COc1ccc(CNCc2cc(Cl)ccc2O)cc1,34,-10,-5,13,33
COc1ccc(NC(=O)C(OC(=O)Cn2cnc3c2c(=O)n(C)c(=O)n3C)c2ccccc2)cc1Cl (centres undefined),11,.,.,18,.
Cc1cnc(C(=O)N(c2ccc(N3CCOCC3)cc2)C2C(=O)Nc3ccccc3N=C2c2ccc(F)cc2)cn1 (centres undefined),1,.,.,-22,.
COc1ccc(C(=O)Nc2ccccc2C(=O)NC(Cc2c[nH]c3ccccc23)C(=O)O)cc1 (centres undefined),5,-2,21,-8,68*
COCCNC(=O)C1(C)CCN(C(=O)c2ccc(SC(F)(F)F)cc2)C1 (centres undefined),3,.,.,-18,.
O=C1NC(=O)C(=Cc2ccccc2[N+](=O)[O-])S1,1,.,.,24,.
O=c1[nH][nH]c(=O)c2cc([N+](=O)[O-])ccc12,2,-7,-14,-5,52*
O=C(O)c1ccc(N/N=C/c2cc(Br)cs2)cc1,38*,8,3,7,-5
CC(C)Cn1c(N)c(C(=O)NCC2CCCO2)c2nc3ccccc3nc21 (centres undefined),20,-24,-10,27,17
CCN(CC)CCN1C(=O)C(O)=C(C(=O)c2cc3cccc(OC)c3o2)C1c1ccc(F)cc1 (centres undefined),0,-4,-12,0,13
CCN(CC)c1ccc(/C=N/NC(=O)c2cccc(S(=O)(=O)N3CCOCC3)c2)c(O)c1,1,-11,-7,1,66*
SMILES,TAAR1 ag,CHO parental Ca,OX1R antag-1,TAAR1 antagonist,OX1R antag-2
C#Cc1cccc(N2C(=O)C3C4C=CC(C3C2=O)C2C(=O)N(c3cccc(C#C)c3)C(=O)C42)c1 (centres undefined),2,.,.,-10,.
OC(CN1CCCC1)Cn1ccc2ccccc21 (centres undefined),-1,-20,-15,-9,3
O=C(NC(=S)NCc1cccnc1)c1ccc([N+](=O)[O-])cc1,-1,-11,-17,13,75*
CSc1cccc(NC(=O)CCCn2c(=O)c3cccn3c3cccnc32)c1,5,-10,1,22,74*
CCN1/C(=C/C=C/c2sc3ccccc3[n+]2CC)Sc2ccccc21,.,61*,36,.,41*
CC1(C)NC(=O)N(CCC(=O)Nc2cc(C(F)(F)F)ccc2Cl)C1=O,6,0,-20,-5,5
CCC(CO)Nc1ccn2nc(-c3cccs3)cc2n1 (centres undefined),3,.,.,-13,.
CCCN1C(=O)c2n[nH]c(C)c2C1c1ccc(Br)cc1 (centres undefined),-1,.,.,6,.
Cc1ccc(Nc2nc(NCCO)nc3c2cnn3C)cc1Cl,38*,-16,-37,4,25
CCOC(=O)[C@]12CCCC=C1N(Cc1ccco1)C(=O)[C@H](CC(=O)NCc1cccc3ccccc13)C2,3,.,.,50*,.
O=C(COC(=O)/C=C/c1cccc(Cl)c1)NCCC1=CCCCC1,39*,0,-31,32,12
COc1ccccc1-c1ccc2c(c1)C(C)(Cc1ccc(OC(F)(F)F)cc1)C(=O)N2 (centres undefined),5,.,.,-6,.
COc1cc(/C=C/c2ccc3cccc(OC)c3n2)c(OC(C)=O)c([N+](=O)[O-])c1,7,-10,-30,49*,59*
O=S(=O)(c1cc(F)ccc1F)N1CCN(c2ccccn2)CC1,-1,3,-2,-2,14
O=C1CCCc2c1nc(-c1ccc([N+](=O)[O-])cc1)n2O,1,1,-14,-4,48*
Cc1nc(C(=O)Nc2ccc(F)cc2)nn1-c1ccc([N+](=O)[O-])cc1,4,-8,-12,11,55*
O=C1C=CC2C3C(=O)N(c4ccccc4)C(=O)C3C1N2Cc1ccccc1 (centres undefined),10,.,.,11,.
COc1ccc(-c2cc(C(=O)OC3CCOC3=O)c3ccccc3n2)cc1 (centres undefined),5,-12,9,53*,53*
Nc1nc(N)c2nc(CNc3ccc(C(=O)NC(CCC(=O)O)C(=O)O)cc3)cnc2n1 (centres undefined),.,-5,-6,.,61*
NS(=O)(=O)c1ccc(S(=O)(=O)N2CCCC(c3ccccc3)C2)cc1 (centres undefined),8,.,.,14,.
COc1cccc2c1C(=O)c1c(O)c3c(c(O)c1C2=O)C[C@@](O)(C(=O)CO)C[C@@H]3O[C@H]1C[C@H](N)[C@@H](O)[C@H](C)O1,.,19,29,.,41*
COc1ccc(-c2nc3ccc(C)cn3c2NCc2ccccc2)cc1SC1CCCCC1,.,94*,77*,.,18
Cc1ccc(-c2nc(NC(=O)c3nn(C)cc3[N+](=O)[O-])sc2C)cc1,0,3,4,0,13
CCOc1ccccc1NC(=O)COC(=O)C12CC3CC(CC(O)(C3)C1)C2,7,.,.,0,.
Cc1ccc(S(=O)(=O)N2CC3(O)CN(C(=O)OC(C)C)N(C(=O)OC(C)C)CC3(OC(=O)Nc3cccs3)C2)cc1 (centres undefined),5,.,.,41,.
